Shown are actives, neighbours in structure and some others; about 3% of the full set was active somewhere.
PGC1a acetyl inh: PGC1a acetylation modulation, inhibitor mode; U2OS PGC1a acetylation, AlphaScreen anti-acetyl-lysine; with virally co-expressed GCN5 acetyltransferase; inhibition, % at 15.6 µM; 350,000 compounds, 0.17% hits;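 active = every replicate shows inhibition of at least 40%; inconclusive = mean inhibition at least 40% but some replicate below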;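 note: 0% = neutral control wells and 100% = positive control wells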
SIRT5 inh: sirtuin-5 (human) deacylase inhibition. Q9NXA8. Purified SirT5, succinyl-peptide AMC, trypsin-coupled fluorescence. inhibition, % at 15 µM. 330,000 compounds, 1.1% hits. AID 652115; in the data active = inhibition above about 15%; inconclusive = no clear call, values can overlap the other calls
Target sequence (Q9NXA8 whole entry, looked up): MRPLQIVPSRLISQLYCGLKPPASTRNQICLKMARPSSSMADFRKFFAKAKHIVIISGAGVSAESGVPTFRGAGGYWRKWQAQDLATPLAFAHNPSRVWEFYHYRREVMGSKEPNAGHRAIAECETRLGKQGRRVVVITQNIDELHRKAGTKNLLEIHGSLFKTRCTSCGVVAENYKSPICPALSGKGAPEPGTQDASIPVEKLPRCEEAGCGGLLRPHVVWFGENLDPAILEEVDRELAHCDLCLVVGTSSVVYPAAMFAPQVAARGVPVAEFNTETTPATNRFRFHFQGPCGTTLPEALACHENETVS
S100A4 inh HTS: S100A4-myosin IIA interaction inhibition; S100A4/TAMRA-MyoIIA peptide fluorescence polarization; P26447; 360,000 compounds, 0.14% hits; inhibition, % at 10.7 µM;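 active = mean inhibition of at least 70% across replicates, with every replicate also reaching that level; inconclusive = mean inhibition reaches 70% but some replicates fall short; inactive = mean inhibition below 70%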
Target sequence (P26447 whole entry, looked up): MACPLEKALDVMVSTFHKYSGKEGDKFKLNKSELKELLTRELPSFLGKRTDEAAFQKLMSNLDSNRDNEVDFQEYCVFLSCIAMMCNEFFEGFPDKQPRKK
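Material: human S100A4 monomer with TAMRA-labelled myosin IIA peptide; buffer or medium: HEPES pH 7.2 with CaCl2, KCl, NaCl, DTT, Triton; compound dosing: one concentration per compound; schedule: 5 min incubation before reading; benchmarks: neutral control DMSO, positive control TFP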
Ecoli rRNA inh: inhibitors of bacterial rRNA selective over humanized ribosomes | GFP signal change (wild-type ribosome), % (no concentration beside the values) | E. coli WT GFP vs humanized-ribosome RFP mutants, fluorescence, 24 h; stronger effect = lower value; DMSO median 0, no signal -100 | 350,000 compounds, 1.6% hits;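 active = significant combined selectivity score with lowered wild-type GFP, culture density cut under 30%, mutant RFP and density less affected; inactive = any of these conditions unmet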
Cneo AK release: causes C. neoformans cell lysis; adenylate kinase release luminescence, 4 h; normalised: neutral wells 0, clomiphene wells 100; lysis activity, % at 15 µM; 360,000 compounds, 0.2% hits;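 active = mean lysis activity across replicates of at least 80%, whatever share of replicates individually reach that level; inactive = mean lysis activity below 80%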
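Schedule: static 4 h at 37 °C with compound, 1 h detection; system: C. neoformans cells; benchmarks: Clomiphene as positive control; buffer or medium: fresh YPD medium; measure: luminescence rise reflecting yeast cell lysis; measured by: luminescent adenylate kinase detection reagent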
C2C12 statin: suppressors of simvastatin-induced myotoxicity in C2C12 myotubes; ATP luminescence, 48 h; scaled: DMSO 0, geranylgeraniol control 100; rescue of ATP level, % at 7.49 µM; 330,000 compounds, 0.78% hits; AID 602340;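 active = mean ATP rescue above about 67%, or every replicate alone reaching that limit, limit read from the data, passing the limit was not always enough; inconclusive = no clear call, values can overlap the other calls; inactive = mean under the limit and some replicate under it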;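 note: myotubes were challenged with 10 µM simvastatin during compound exposure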
* = called active by the depositor; ? = inconclusive; . = not tested or not shown; ! = a repeat was not active.

SMILES	PGC1a acetyl inh	SIRT5 inh	S100A4 inh HTS	Ecoli rRNA inh	Cneo AK release	C2C12 statin
CO[C@H](CN(C)S(=O)(=O)c1cccc(Cl)c1)[C@H](C)CN([C@H](C)CO)S(=O)(=O)c1cccc(Cl)c1	-35	-6	12	-2	58	-10
CCCC#Cc1ccc([C@H]2[C@H](C#N)N(S(C)(=O)=O)[C@H]2CO)cc1	-1	0	-2	0	-3	-8
O=[N+]([O-])c1cccc(S(=O)(=O)N2CCN(S(=O)(=O)N3CCOCC3)CC2)c1	.	16*	-1	3	-4	-1
O=C(NNC(=O)c1ccccc1-n1cccc1)c1ccccc1	-29	.	.	.	2	-15
O=C(Nc1cccc(S(=O)(=O)C(F)F)c1)c1ccc(S(=O)(=O)N2CCOCC2)cc1	-3	.	.	.	-1	95*
COc1cccc(-c2ccc(CC[C@H]3O[C@H]4CC[C@H](CO)O[C@H]4C[C@@H]3NC(=O)c3cnccn3)cc2)c1	-6	-1	-62	.	.	.
COc1ccc(Cl)cc1/C=N/NC(=O)c1c(-c2ccccc2)noc1C	.	2	-6	-17*	2	-4
COc1ccccc1Cn1c(=S)[nH]c2ccc(F)cc2c1=O	-3	-2	-4	-14*	3	3
CN1CCN(C(=O)C[C@H]2C=C[C@@H](NC(=O)Cc3ccccn3)[C@@H](CO)O2)CC1	4	-4	18	3	0	-8
CCC(=O)NC[C@H]1N[C@H](CO)[C@@H]1c1ccc(C2=CCCC2)cc1	-4	.	.	-2	-1	-18
C[C@@H]1CN([C@@H](C)CO)C(=O)c2cccc(NC(=O)Nc3ccc(C(F)(F)F)cc3)c2O[C@H]1CN(C)S(=O)(=O)c1ccc(Cl)cc1	-11	0	3	4	-1	-5
COc1cccc(C(=O)Nc2ccc3c(c2)OC[C@H](C)N(CCc2ccccc2)C[C@@H](C)[C@@H](OC)CN(C)C3=O)c1	-1	0	-1	-25*!	56	37
COc1cc(-c2nc3cnccn3c2Nc2ccc(C)cc2)ccc1O	-9	0	-7	-41*	-2	29
O=C(Nc1cccc2ccccc12)C12CC3CC(C1)CC(n1cnc([N+](=O)[O-])n1)(C3)C2	-1	.	.	.	7	69*
O=[N+]([O-])c1ccc(Sc2nnnn2-c2ccccc2)c(Cl)c1	-2	.	.	.	-3	15
COc1cc(/C=N/NC(=O)c2nonc2N)cc(OC)c1OC	3	18*	1	16	2	-2
O=C(Cc1ccccn1)NCC[C@@H]1CC[C@H](NS(=O)(=O)c2ccccc2)[C@H](CO)O1	10	7	-4	0	0	-1
O=C(Nc1ccc2nn(-c3ccccc3)nc2c1)c1cccnc1	-36	.	.	.	-1	130*
Cc1ccc(-n2c(O)c(C=Nc3ccccc3-c3n[nH]c(=S)[nH]c3=O)c3ccccc3c2=O)cc1C	-12	-1	2	-38*	.	.
Cc1cccc(NC(=O)C2(c3ccccc3)CC2(Cl)Cl)c1 (stereo not drawn)	-8	.	.	.	3	7
CC(C)NC(=O)Nc1ccc2c(c1)C(=O)N(C)[C@H]1CC[C@H](CC(=O)Nc3ccccc3)O[C@H]1CO2	0	-1	3	.	0	-14
C[C@@H]1CN([C@@H](C)CO)C(=O)Cc2cc(NC(=O)Nc3cccc4ccccc34)ccc2O[C@@H]1CN(C)Cc1ccc(C(=O)O)cc1	2	0	-1	-5	115*	6
COC(=O)C[C@@H]1CC[C@H]2[C@@H](COC[C@@H](O)CN2C(=O)Nc2ccccc2OC)O1	6	0	2	9	6	-1
C[C@@H]1CN([C@@H](C)CO)C(=O)Cc2cc(NS(=O)(=O)c3ccc(F)cc3)ccc2O[C@H]1CN(C)Cc1ccc(-c2ccccc2)cc1	2	.	.	4	.	80*
C=CCn1c(=S)sc2c(=O)[nH]cnc21	18	6	-4	-23*	0	.

Screening results from PubChem BioAssay.
